Data from ChEMBL document CHEMBL1131173, “Alkoxypsoralens, novel nonpeptide blockers of Shaker-type K+ channels: synthesis and photoreactivity” (J Med Chem, 1998).

Key:
[1] = compound was tested for production of singlet oxygen, measured as decrease in absorbance of N,N-dimethyl-p-nitrosoaniline (RNO) at 440 nm after 5 hr of UV-A irradiation; assay type: ADME; conditions: 10 µM
How it was run: (§1)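 Singlet oxygen generation by compound at 10 µM in O2-saturated solution, read as RNO bleaching. Absorbance decrease was measured at 440 nm after 5 h of UV-A irradiation (4.5 mW/cm2, incident dose 81 J/cm2).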

[2] = target: Potassium voltage-gated channel subfamily A member 3 (Mus musculus, UniProt P16390); test: Blockade of peak Kv1.3 potassium currents; assay type: functional
Chain of Potassium voltage-gated channel subfamily A member 3 (P16390 whole entry): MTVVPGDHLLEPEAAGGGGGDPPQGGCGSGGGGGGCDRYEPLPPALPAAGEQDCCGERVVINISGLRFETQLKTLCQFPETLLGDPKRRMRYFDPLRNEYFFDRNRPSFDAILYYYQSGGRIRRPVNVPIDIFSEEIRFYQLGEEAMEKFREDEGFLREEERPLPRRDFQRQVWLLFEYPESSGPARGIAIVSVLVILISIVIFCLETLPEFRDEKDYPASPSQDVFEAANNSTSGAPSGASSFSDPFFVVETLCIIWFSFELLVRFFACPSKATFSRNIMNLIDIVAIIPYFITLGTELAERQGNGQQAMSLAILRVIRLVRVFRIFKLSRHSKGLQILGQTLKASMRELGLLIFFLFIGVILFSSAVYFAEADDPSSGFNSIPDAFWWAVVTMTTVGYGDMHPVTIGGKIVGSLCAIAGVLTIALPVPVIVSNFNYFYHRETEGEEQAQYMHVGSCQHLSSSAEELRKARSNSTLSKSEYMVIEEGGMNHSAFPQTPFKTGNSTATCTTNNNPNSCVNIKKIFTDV
How it was run: (§2)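 Channels expressed in mammalian cells and recorded by whole-cell patch clamp. Each compound was applied at several concentrations, and the apparent dissociation constant Kd was calculated for block of peak K+ current.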

[3] = target: T1, Potassium voltage-gated channel subfamily A member 1 (Homo sapiens, UniProt Q09470); test: K+ channel blocking activity as blockade at 25 uM in Xenopus laevis Ranvier nodes; assay type: functional
T1 sequence (Q09470 whole entry): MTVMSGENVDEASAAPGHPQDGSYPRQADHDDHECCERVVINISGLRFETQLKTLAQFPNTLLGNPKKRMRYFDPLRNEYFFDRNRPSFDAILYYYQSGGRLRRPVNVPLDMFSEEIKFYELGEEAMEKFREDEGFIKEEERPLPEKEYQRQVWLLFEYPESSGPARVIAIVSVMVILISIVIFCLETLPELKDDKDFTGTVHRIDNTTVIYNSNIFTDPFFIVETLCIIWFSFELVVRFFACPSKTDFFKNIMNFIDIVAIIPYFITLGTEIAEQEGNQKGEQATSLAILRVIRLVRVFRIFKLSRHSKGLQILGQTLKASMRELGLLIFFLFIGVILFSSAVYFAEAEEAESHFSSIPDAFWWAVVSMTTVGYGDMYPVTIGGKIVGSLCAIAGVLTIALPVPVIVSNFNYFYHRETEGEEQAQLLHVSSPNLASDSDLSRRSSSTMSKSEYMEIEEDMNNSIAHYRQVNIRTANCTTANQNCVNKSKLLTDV
How it was run: (§3)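 On the Ranvier node, compound was tested at 25 µM. Steady-state K+ current block (BK) was normalized to currents in normal bathing medium. Peak Na+ current block was measured at 70 mV pulse amplitude and normalized the same way. Selectivity S = BK/BNa.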

Nucleic Acid [4] = test: Photobinding to Poly(dA-dT)-Poly(dA-dT)-DNA after UV-A irradiation; assay type: nucleic-acid assay
How it was run: (§4)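 Poly(dA-dT)-poly(dA-dT) at 10 µM in 0.1 M MOPS, pH 7.0, with compound at a 1:1 compound:DNA ratio. Samples were kept 30 min in the dark or irradiated 30 min at 365 nm (4.5 mW/cm2, 8.1 J/cm2). Melting profiles gave ΔTm = Tm(DNA+drug) − Tm(DNA), as the mean of three determinations.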

Nucleic Acid [5] = test: Photobinding to Poly(dA-dT)-Poly(dA-dT)-DNA in dark, determined by the shift of thermal transition temperature; assay type: nucleic-acid assay; how it was run: as §4
[6] = (§5) Compound was tested for in vitro phototoxicity against nauplii of Artemia salina after UV-irradiation
How it was run: (§6)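 Artemia salina nauplii were hatched for 48 h, and ten per vial were placed in 3 mL seawater containing compound from 100 nM upward in methanol. Incubation was at 25 °C either under daylight or under added UV-A (1.3 mW/cm2, incident dose 112 J/cm2). Dead nauplii were counted at 24 h to give LC50. Run in triplicate.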

[7] = (§7) Compound was tested for in vitro phototoxicity against nauplii of Artemia salina in daylight; how it was run: as §6
[8] = target: T1, Potassium voltage-gated channel subfamily A member 1; test: Selectivity of K+ current blockade given by Bk/BNa in Xenopus laevis; assay type: functional; how it was run: as §3
Artemia salina [9] = test: as §5; assay type: functional; conditions: light or radiation study; how it was run: as §6
Artemia salina [10] = test: as §7; assay type: functional; conditions: light or radiation study; how it was run: as §6
Artemia salina [11] = test: Photoinduced dose modification against nauplii of Artemia salina; assay type: functional
How it was run: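 Artemia salina nauplii were collected 48 h after hatching, ten per vial in 3 mL seawater, with compound from 100 nM upward; methanol was the vehicle. Vials were incubated at 25 °C under daylight or with added UV-A (1.3 mW/cm2, incident dose 112 J/cm2). Dead nauplii were counted at 24 h to give LC50. Assays were run in triplicate.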

[12] = target: Potassium voltage-gated channel subfamily A member 5 (Homo sapiens, UniProt P22460); test: Blockade of peak K+ currents against Kv1.5 gene; assay type: functional
Chain of Potassium voltage-gated channel subfamily A member 5 (P22460 whole entry): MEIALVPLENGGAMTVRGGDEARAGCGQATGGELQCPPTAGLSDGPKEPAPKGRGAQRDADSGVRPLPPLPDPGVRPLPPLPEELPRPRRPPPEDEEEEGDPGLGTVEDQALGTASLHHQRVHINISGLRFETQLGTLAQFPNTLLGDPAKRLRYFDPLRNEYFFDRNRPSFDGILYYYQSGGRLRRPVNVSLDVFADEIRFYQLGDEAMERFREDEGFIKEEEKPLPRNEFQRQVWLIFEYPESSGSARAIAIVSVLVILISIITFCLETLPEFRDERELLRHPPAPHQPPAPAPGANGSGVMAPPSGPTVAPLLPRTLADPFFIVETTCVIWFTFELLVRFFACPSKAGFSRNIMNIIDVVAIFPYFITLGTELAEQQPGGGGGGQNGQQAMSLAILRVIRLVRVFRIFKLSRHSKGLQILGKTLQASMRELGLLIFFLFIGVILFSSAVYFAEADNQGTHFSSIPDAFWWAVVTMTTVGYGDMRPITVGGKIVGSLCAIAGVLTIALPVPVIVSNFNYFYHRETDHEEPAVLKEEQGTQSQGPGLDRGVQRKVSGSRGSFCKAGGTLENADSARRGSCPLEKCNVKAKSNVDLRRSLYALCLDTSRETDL
How it was run: (§8)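 Whole-cell patch-clamp recording of cloned channels expressed in mammalian cells. Each compound was tested at several concentrations, and an apparent Kd for block of peak K+ current was calculated.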

[13] = target: Potassium voltage-gated channel subfamily A member 6 (Homo sapiens, UniProt P17658); test: Blockade of peak K+ currents against Kv1.6 gene; assay type: functional; how it was run: as §8
Chain of Potassium voltage-gated channel subfamily A member 6 (P17658 whole entry): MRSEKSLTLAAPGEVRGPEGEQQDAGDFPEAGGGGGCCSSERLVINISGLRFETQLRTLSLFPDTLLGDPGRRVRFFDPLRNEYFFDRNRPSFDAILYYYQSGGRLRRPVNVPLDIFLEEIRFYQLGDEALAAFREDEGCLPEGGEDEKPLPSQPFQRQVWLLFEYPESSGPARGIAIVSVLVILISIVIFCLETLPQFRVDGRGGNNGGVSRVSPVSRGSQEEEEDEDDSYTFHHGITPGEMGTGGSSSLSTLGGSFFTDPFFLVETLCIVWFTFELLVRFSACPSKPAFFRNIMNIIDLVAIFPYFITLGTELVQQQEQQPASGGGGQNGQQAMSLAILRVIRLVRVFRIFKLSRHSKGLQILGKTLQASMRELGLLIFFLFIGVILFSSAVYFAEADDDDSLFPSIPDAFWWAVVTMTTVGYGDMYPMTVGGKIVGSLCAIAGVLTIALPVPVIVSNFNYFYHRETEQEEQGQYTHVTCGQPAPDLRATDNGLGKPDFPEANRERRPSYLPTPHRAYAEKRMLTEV

[14] = target: T2, Voltage-gated potassium channel KCNC1 (Homo sapiens, UniProt P48547); test: Blockade of peak K+ currents against Kv3.1 gene; assay type: functional; how it was run: as §2
T2 sequence (P48547 whole entry): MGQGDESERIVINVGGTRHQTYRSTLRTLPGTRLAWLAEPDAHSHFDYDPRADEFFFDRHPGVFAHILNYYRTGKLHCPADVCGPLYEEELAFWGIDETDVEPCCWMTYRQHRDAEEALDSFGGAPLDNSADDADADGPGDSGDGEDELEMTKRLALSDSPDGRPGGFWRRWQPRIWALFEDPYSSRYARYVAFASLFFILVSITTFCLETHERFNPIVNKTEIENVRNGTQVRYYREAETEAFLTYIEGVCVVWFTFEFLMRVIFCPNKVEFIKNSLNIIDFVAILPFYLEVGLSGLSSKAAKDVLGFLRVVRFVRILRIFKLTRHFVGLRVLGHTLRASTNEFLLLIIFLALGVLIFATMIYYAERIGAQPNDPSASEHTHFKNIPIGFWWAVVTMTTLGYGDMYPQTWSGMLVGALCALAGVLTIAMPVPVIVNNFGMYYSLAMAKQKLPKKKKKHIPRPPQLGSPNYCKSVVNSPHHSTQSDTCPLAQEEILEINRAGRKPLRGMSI

[15] = target: T1, Potassium voltage-gated channel subfamily A member 1; test: Blockade of peak K+ currents against Kv1.1 gene; assay type: functional; how it was run: as §2
[16] = target: Potassium voltage-gated channel subfamily A member 2 (Homo sapiens, UniProt P16389); test: Blockade of peak K+ currents against Kv1.2 gene; assay type: functional; how it was run: as §2
Chain of Potassium voltage-gated channel subfamily A member 2 (P16389 whole entry): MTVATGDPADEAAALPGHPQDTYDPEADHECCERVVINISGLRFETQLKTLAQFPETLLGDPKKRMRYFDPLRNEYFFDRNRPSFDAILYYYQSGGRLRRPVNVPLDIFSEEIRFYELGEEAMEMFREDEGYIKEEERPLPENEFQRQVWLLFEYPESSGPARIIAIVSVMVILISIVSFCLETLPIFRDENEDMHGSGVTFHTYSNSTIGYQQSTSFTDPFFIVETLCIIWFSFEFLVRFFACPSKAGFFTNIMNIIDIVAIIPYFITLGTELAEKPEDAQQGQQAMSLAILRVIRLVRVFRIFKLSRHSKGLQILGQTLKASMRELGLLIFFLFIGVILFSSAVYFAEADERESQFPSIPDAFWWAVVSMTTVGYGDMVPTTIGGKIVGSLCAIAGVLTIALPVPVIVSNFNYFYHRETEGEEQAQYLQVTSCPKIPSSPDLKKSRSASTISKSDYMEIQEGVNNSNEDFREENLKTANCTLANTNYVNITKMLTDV

[17] = Compound was tested for production of single oxygen, measured as decrease in absorbance of N,N-dimethyl-p-nitrosoaniline (RNO) at 440 nm after 5 hr of UV-A irradiation; assay type: ADME; conditions: 10 µM
How it was run: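 Singlet oxygen from compound at 10 µM was measured in O2-saturated solution by bleaching of N,N-dimethyl-p-nitrosoaniline. The read-out was the fall in absorbance at 440 nm after 5 h of UV-A (4.5 mW/cm2, incident dose 81 J/cm2).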

[18] = Compound was tested for production of singlet oxygen, measured as decrease in absorbance of N,N-dimethyl-p-nitrosoaniline (RNO) at 440 nm after 5 hr of UV-A irradiation; assay type: ADME; conditions: 10 µM; how it was run: as §1

SMILES | BK [3] [%] | ΔTm (Nucleic Acid [4]) [°C] | ΔTm (Nucleic Acid [5]) [°C] | LC50 [6] [µM] | LC50 [7] [µM] | Selectivity [8] | Dose modification (Artemia salina [11]) | also measured
COCc1c2occc2c(OC)c2ccc(=O)oc12 | 35 | 1 | 1 | > 100 | > 100 | 26 |  | O2 production [1]: 4%; Kd [2]: 28 µM
Cc1coc2cc3oc(=O)cc(C)c3cc12 | 25 |  |  |  |  | 8 | >150 | LC50 (Artemia salina [9]): 0.7 µM; LC50 (Artemia salina [10]): > 100 µM
COc1c2ccoc2c(OC)c2oc(=O)ccc12 [ISOPIMPINELLIN] |  | 1 | 0.5 | > 100 | > 100 |  |  | O2 production [1]: -5%
COc1c2ccoc2cc2oc(=O)ccc12 [BERGAPTEN] | 52 | 13 | 0.5 | 2.5 | > 100 | 14 | >40 | Kd [12]: 177 µM; Kd [13]: 187 µM; Kd [14]: 111 µM; Kd [2]: 101 µM; Kd [15]: > 200 µM; Kd [16]: 41 µM; O2 production [17]: 5%
COCc1cc(=O)oc2cc3occ(-c4ccccc4)c3cc12 | 27 |  |  |  |  | 2 |  | 
COCc1c2ccoc2c(OC)c2oc(=O)ccc12 | 14 |  |  |  |  | 3 |  | LC50 (Artemia salina [9]): > 100 µM; LC50 (Artemia salina [10]): > 100 µM
COc1c2occc2c(COC(C)C)c2ccc(=O)oc12 | 10 |  |  |  |  | 3 |  | 
CC1COc2cc3oc(=O)ccc3cc21 (centres undefined) | 23 | 0.5 | 0.5 | 25 | > 100 | 3 | >4 | O2 production [18]: 100%
COCc1cc(=O)oc2cc3occ(C)c3cc12 | 52 | > 20 | 0.5 | 2.5 | > 100 | 17 | >40 | O2 production [18]: 43%; Kd [14]: 213 µM; Kd [2]: 90 µM; Kd [15]: 56 µM; Kd [16]: 18 µM
COCc1c(C)oc2c(C)c3oc(=O)cc(C)c3cc12 | 31 | > 20 | 0.5 | 20 | > 100 | 11 | >5 | O2 production [1]: 50%
CC[N+](CC)(CC)Cc1c(C)oc2c(C)c3oc(=O)cc(C)c3cc12.[Cl-] | 27 | 16 | 7 |  |  | 5 |  | O2 production [1]: 66%
CCOCc1c(C)oc2c(C)c3oc(=O)cc(C)c3cc12 | 55 | > 20 | 1 |  |  | 6 |  | O2 production [1]: 50%
CCOc1cc(OCC)c2c(COC)cc(=O)oc2c1 | 35 |  |  |  |  | 1.8 |  | 
CC[N+](CC)(CC)Cc1c2ccoc2c(OC)c2oc(=O)ccc12 | 20 |  |  |  |  | 7 |  | 
Cc1coc2cc3oc(=O)ccc3cc12 | 63 | 9 | 1 | 0.5 | > 100 | 15 | >200 | O2 production [18]: 71%
Cc1cc(=O)oc2cc3c(cc12)C(C)CO3 (centres undefined) | 45 |  |  |  |  | 22 | >4 | LC50 (Artemia salina [9]): 25 µM; LC50 (Artemia salina [10]): > 100 µM
CCOc1c2ccoc2c(OCC)c2oc(=O)ccc12 | 75 | 0.5 | 0.5 | > 100 | > 100 | 14 |  | O2 production [18]: -4%; Kd [14]: 178 µM; Kd [2]: 28 µM; Kd [15]: 167 µM; Kd [16]: 23 µM
COc1c2c(cc3ccc(=O)oc13)CCO2 | 4 |  |  |  |  | 5 |  | 
COc1c2occc2cc2ccc(=O)oc12 [METHOXSALEN] | 5 | 10 | 1 | 2.2 | > 100 | 4 | >40 | O2 production [18]: 9%
Cc1coc2cc3oc(=O)cc(CO)c3cc12 | 11 |  |  |  |  | 4 |  | 
O=c1ccc2cc3c(-c4ccccc4)coc3cc2o1 | 68 |  |  |  |  | 1.4 |  | 
CCOc1cc(OCC)c2ccc(=O)oc2c1 | 40 |  |  |  |  | 0.7 |  | 
CCOCc1c2ccoc2c(OC)c2oc(=O)ccc12 | 16 | 1.5 | 2 |  |  | 2 |  | O2 production [1]: 7%
C=CCOCc1c2ccoc2c(OC)c2oc(=O)ccc12 | 24 |  |  |  |  | 6 |  | 
